# Screening data: PubChem, several laboratories
# Rpn11 block: blocks the human proteasome subunit Rpn11. human 26S proteasome, Ub4-pepOG fluorescence polarization; 20S core pre-blocked with epoxomicin. O00487. calls only at 20 µM. 0.59% of 360,000 active;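 active = inhibition at 20 µM, scaled to each plate's controls, above about 33%, limit read from the data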
# CSN inh: blocks human CSN-mediated cullin deneddylation; 0.38% of 360,000 active; Q92905; Purified CSN, SCF-Nedd8-OG deneddylation, fluorescence polarization; AID 651999; inhibition, % at 12.5 µM;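 active = pattern-corrected inhibition above about 35%, with an unprinted fluorescence ratio check between 0.5 and 1.5, limit read from the data, passing the limit was not always enough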;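 note: 0% = enzyme with substrate and 100% = substrate without enzyme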
#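 Assay system: HEK293T-derived human Csn5 enzyme; quantity: 0.24 nM enzyme; medium: Tris/NaCl/DTT buffer, pH 7.5; also added: substrate SCFSkp2-Nedd8OG, 10 nM; doses: 12.5 µM compound; schedule: 90 min reaction at room temperature; signal: FP; read-out: % inhibition of substrate cleavage by Csn5; benchmarks: substrate-only high control, full reaction low control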
# TPT1 inhibitor: inhibitors of Candida albicans tRNA 2'-phosphotransferase TPT1 | recombinant caTPT1, FP RNA substrate dephosphorylation | inhibition, % at 5 µM | 0.81% of 300,000 active;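 active = inhibition above the mean of all tested compounds plus 3 SD, set per screening campaign, cut at about 24% in these data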;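 note: plate controls were DMSO alone for no effect and ferristatin control at 100 nM for full effect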
# IDE cell inh: cellular human IDE inhibition | HEK cells, FAbetaB cleavage, fluorescence polarization | inhibition, % at 5.59 µM | 0.41% of 320,000 active | AID 434962;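 active = percent inhibition above the average of all tested compounds plus 3 SD, set per screening campaign, cut at about 16% in these data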;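 note: IDE supplied by intact live HEK cells; FP after avidin binding of uncleaved biotin substrate so inhibition keeps polarization high; 0% = DMSO wells and 100% = 60 µM reference IDE inhibitor Ii1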
# HNF4A DNA FP: change in binding of human HNF4 alpha to DNA. AID 1224865. P41235. activity change, % at 10 µM. HNF4a-FITC DNA binding, fluorescence polarization, 1 h. 0.3% of 360,000 active; in the data active = activity change above about 30%, passing the limit was not always enough
# IDE act: IDE (human) activation, cell-based; AID 493087; P14735; activation, % at 5.96 µM; HEK cells, FAbeta-B cleavage, fluorescence polarization; 0% vehicle, 100% cell-free pure enzyme wells; 0.073% of 340,000 active;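 active = activation above the mean of all tested compounds plus 3 SD, set per screening campaign, cut at about 17% in these data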
# caTPT1 confirm: TPT1 (C. albicans) inhibition, confirmation. shares compounds with TPT1 inhibitor. recombinant caTPT1, fluorescence polarization, RNase T1 coupled. inhibition, % at 5 µM. 74% of 2,400 active. AID 2149;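 active = inhibition above the primary screen limit, the mean inhibition of all tested compounds plus 3 SD, cut at about 25% in these data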
# RNase T1 counter: RNase T1 inhibition in TPT1 counter-screen. shares compounds with TPT1 inhibitor. RNase T1 cleavage, fluorescence polarization, 1536-well. inhibition, % at 5 µM. 83% of 2,400 active. AID 2153;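 active = inhibition above the solvent-only control well mean plus 3 SD, limit set per screening run, cut at about 23% in these data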;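 note: plate controls were DMSO wells with enzyme for no effect and wells without RNase T1 for full effect; inhibitors block cleavage so intact labeled substrate keeps polarization high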
# IDE inh confirm: cellular human IDE inhibition, confirmation. 51% of 1,200 active. inhibition, % at 5.59 µM. shares compounds with IDE cell inh. HEK cells, FAbetaB cleavage, fluorescence polarization;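 active = mean inhibition across triplicate wells above the cutoff set by the earlier primary insulin-degrading enzyme screen, cut at about 16% in these data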;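 note: 0% = DMSO wells and 100% = 60 µM reference IDE inhibitor Ii1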
# HEK293 tox: kills HEK cells in IDE inhibitor counter-screen | inhibition, % at 5.59 µM | HEK293 cytotoxicity, ATP luminescence | shares compounds with IDE cell inh | 28% of 1,200 active; in the data active = inhibition above about 22%;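 note: 0% = vehicle wells and 100% = reference cytotoxic drug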
# Rpn11 inh conf: confirmation of human proteasome Rpn11 inhibitors | shares compounds with Rpn11 block | purified human 26S proteasome, Ub4-pepOG fluorescence polarization; proteasome pretreated with epoxomicin | inhibition, % at 20 µM | 29% of 1,900 active | AID 602318
# MMP-2 counter: counter-screen for RPN11 inhibitors: inhibition of human MMP-2; recombinant MMP-2, FRET peptide cleavage fluorescence; inhibition, % at 20 µM; shares compounds with Rpn11 block; 4% of 1,900 active;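 note: human MMP-2 activated beforehand with APMA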
# Thrombin inh: blocks bovine thrombin, flagging nonselective RPN11 hits. 13% of 1,900 active. AID 602333. bovine thrombin cleavage of Ub4-pepOG, fluorescence polarization. shares compounds with Rpn11 block. inhibition, % at 20 µM;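 active = mean inhibition at least 40% at 20 µM, or signal 3 deviations below plate average, so some actives read negative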;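 note: plate controls were thrombin with DMSO for no effect and buffer wells lacking thrombin for full effect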
# Target sequence (P00735 whole entry, looked up): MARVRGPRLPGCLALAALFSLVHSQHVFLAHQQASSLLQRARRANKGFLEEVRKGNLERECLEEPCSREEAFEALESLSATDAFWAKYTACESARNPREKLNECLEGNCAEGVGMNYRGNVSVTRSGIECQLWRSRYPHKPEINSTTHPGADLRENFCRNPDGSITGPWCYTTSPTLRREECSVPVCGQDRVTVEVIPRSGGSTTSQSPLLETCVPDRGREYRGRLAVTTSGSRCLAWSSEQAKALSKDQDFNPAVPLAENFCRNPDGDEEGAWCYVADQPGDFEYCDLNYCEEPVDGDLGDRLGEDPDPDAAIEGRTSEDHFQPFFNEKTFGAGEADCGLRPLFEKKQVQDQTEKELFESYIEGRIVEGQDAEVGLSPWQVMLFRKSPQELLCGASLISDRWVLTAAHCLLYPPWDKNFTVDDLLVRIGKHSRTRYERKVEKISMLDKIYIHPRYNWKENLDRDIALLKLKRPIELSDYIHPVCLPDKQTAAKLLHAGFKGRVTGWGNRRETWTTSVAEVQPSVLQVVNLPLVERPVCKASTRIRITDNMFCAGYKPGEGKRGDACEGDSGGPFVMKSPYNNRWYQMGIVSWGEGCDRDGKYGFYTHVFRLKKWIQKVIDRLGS
# HNF4A confirm: change in binding of human HNF4 alpha to DNA, retest | activity change, % at 12.5 µM | shares compounds with HNF4A DNA FP | 99% of 210 active | HNF4A-FITC DNA binding, fluorescence polarization, 1 h; call rule not given here
# Active calls of the source: *; i = inactive; · = not tested or not shown; + = active, no number. Sampled rows, rich in hits. Any-hit rate of the full collection: about 1.7%. Cut-off read from the data, not from the text of the source, unless noted: active = inhibition above about 40%; inactive = the rest.
SMILES,Rpn11 block,CSN inh,TPT1 inhibitor,IDE cell inh,HNF4A DNA FP,IDE act,caTPT1 confirm,RNase T1 counter,HNF4A confirm,others
COC(=O)c1cccc(C23CC4(C2)[C@H](CN(C)[C@@H]4c2ccccc2)C3c2ccc(C(F)(F)F)cc2)c1 (some centres not stated),i,-1,-2,2,-7,6,·,·,·,
O=C1NC(=S)N(C(=O)c2ccc(F)cc2)/C1=C/c1ccccc1,·,55*,110*,28*,78*,-24,108*,116*,89*,IDE inh confirm=32*;HEK293 tox=13
CC(=O)c1ccc(NS(=O)(=O)c2ccc(C)cc2)cc1,i,-1,-5,-1,-1,2,·,·,·,
Nc1nc2ccc(C(=O)Nc3ccc(N4CCOCC4)cc3)cc2s1,i,0,·,0,-2,4,·,·,·,
CCN1C(=O)c2cccc3c(NC(=O)c4ccccc4)ccc1c23,i,-3,1,7,2,0,·,·,·,
O=C1c2ccccc2S(=O)(=O)c2cc(N3CCOCC3)ccc21,+,13,34*,3,45*,-1,35*,46*,50*,Rpn11 inh conf=44*;MMP-2 counter=25;Thrombin inh=9
CCCCNc1ccc(S(=O)(=O)c2cccc([N+](=O)[O-])c2)cc1[N+](=O)[O-],i,-3,-1,3,2,0,·,·,·,
O=Cc1sc(Nc2ccccc2)nc1Cl,+,25,76*,10,37*,-3,74*,86*,59*,Rpn11 inh conf=60*;MMP-2 counter=5;Thrombin inh=30
C=CCn1c(SCC(C)=O)nc2scc(-c3ccco3)c2c1=O,i,24,17,3,-34,-1,·,·,·,
COc1ccc(NC(=O)CN(C)S(=O)(=O)c2ccc(C)cc2)c([N+](=O)[O-])c1,+,11,41*,0,59*,2,49*,62*,59*,Rpn11 inh conf=37;MMP-2 counter=-28;Thrombin inh=0
COc1ccccc1Nc1nc(Cl)c(C=O)s1,·,38*,45*,4,50*,4,70*,83*,89*,
CC(=O)c1sc(N/N=C\c2cccc(Br)c2)nc1C,·,27,67*,40*,39*,-76,78*,81*,57*,IDE inh confirm=106*;HEK293 tox=15
CC1CCN(C(=O)Cn2ncc3c([nH]c4ccccc43)c2=O)CC1,i,1,-3,5,-19,3,·,·,·,
COC(=O)c1ccc2nc(-c3cccc(Cl)c3)c(Cc3ccccc3OC)n2c1,i,6,·,·,10,·,·,·,·,
CC(NC(=O)/C(C#N)=C1\N=C(NC(=O)c2ccco2)c2ccccc21)c1ccccc1 (configuration not stated),i,11,47*,9,74*,·,24,31*,36*,
CCOC(=O)c1nc(NCc2ccccc2)c2ccccc2n1,i,-1,1,4,4,6,·,·,·,
CCCN1CCc2c(sc(NC(=O)c3ccc(S(=O)(=O)N4CCCC4)cc3)c2C(N)=O)C1,+,15,120*,12,41*,-15,132*,132*,54*,Rpn11 inh conf=22;MMP-2 counter=-7;Thrombin inh=11
O=C(CSc1ncnc2scc(-c3ccccc3)c12)N1CCN(Cc2ccc3c(c2)OCO3)CC1,+,13,41*,5,46*,0,66*,77*,37*,Rpn11 inh conf=34;MMP-2 counter=19;Thrombin inh=21
COc1ccc(COC(=O)N/C=C/c2ccco2)cc1,i,0,21,-1,15,-9,·,·,·,
COc1cc(-c2cc(-c3ccc(N)cc3)[nH]c(=O)c2C#N)cc(OC)c1OC,·,27,103*,14,55*,-12,103*,105*,83*,
COc1cc(/C=C(/C#N)c2nc3ccccc3c(=O)[nH]2)ccc1O,+,80*,102*,12,47*,-56,126*,124*,58*,Rpn11 inh conf=40;MMP-2 counter=12;Thrombin inh=5
CSc1nnc(C)c(/C=C/Nc2ccc(C)cc2)n1,·,28,156*,9,53*,-8,134*,128*,88*,
CSc1nc(N2CCOCC2)c2sccc2n1,i,10,-1,11,-1,-1,·,·,·,
O=C(/C=C\Nc1ccc2c(c1)OCO2)c1ccc(Cl)s1,+,21,25*,-7,88*,-3,39*,49*,61*,Rpn11 inh conf=38;MMP-2 counter=33;Thrombin inh=-8
CCOc1ccc(NS(=O)(=O)c2cnc(Cl)c(Cl)c2)cc1,i,-1,-3,3,-1,5,·,·,·,
O=[N+]([O-])c1ccc(-c2ccc(/C=N/Nc3nc(N4CCCC4)nc(N4CCCC4)n3)o2)cc1,·,28,29*,-5,33*,6,43*,59*,35*,
COc1ccc2c(-c3ccccc3)cc(SCC(N)=O)nc2c1,·,23,35*,-5,43*,2,39*,50*,49*,
Cc1cccc(-n2c(-c3ccco3)nc3nc4ccccc4nc32)c1,·,·,4,-1,·,·,·,·,·,
O=C(O)c1ccc2c3c(cccc13)C(=O)N(c1ccccc1)C2=O,i,15,7,4,-26,5,·,·,·,
CCOC(=O)c1c(NC(=S)Nc2ccc(Cl)cc2)sc2c1CCN(C)C2,·,61*,91*,13,58*,-12,88*,91*,83*,
